Assay results gathered from unrelated publications.
Each line is one published result; the experiments were not run side by side.
Target: LIM domain kinase 1 (LIMK1, Homo sapiens, UniProt P53667)

Compound | assay | setting | endpoint | result
Cn1cc(-c2cccc(N3CCc4c(sc5c4CC(C)(C)C5)C3=O)c2CO)cc(Nc2ccncn2)c1=O | enzyme activity, inhibitor | 1 µM | inhibition | 9%
Nc1ncc(-c2nc(N3CCOCC3)nc(N3CCOCC3)n2)c(C(F)F)n1 | binding, competition with immobilised ligand | 10 µM | remaining binding | 86%
Cn1cncc1[C@](O)(COc1ccc(C#N)cc1-c1ccc(OC(F)(F)F)cc1)c1ccc(C#N)cc1 | cell-free assay, competition with immobilised ligand | 1 µM | remaining binding | 89%
COc1ncccc1-c1cnn2ccc(N3CCN(C(=O)OC(C)C)CC3)nc12 | binding, competition with immobilised ligand | 1 µM | remaining binding | 100%
N#CC1(c2ccccn2)CCN(Cc2cc(C(=O)O)c(=O)n3ccccc23)CC1 | cell-free assay, competition with immobilised ligand | 1 µM | remaining binding | 100%
Cc1nn(C)cc1-c1nc2c(N3CCN(Cc4ccc(Cl)cc4)CC3)c(Cl)cnc2[nH]1 | binding, competition with immobilised ligand | 1 µM | remaining binding | 58%
CC(C)(C)c1cc(C=C(C#N)C#N)cc(Br)c1O | enzyme activity, inhibitor | 0.5 µM | remaining activity | 98.5%
Cn1cc(-c2cc(F)cc(N3CCn4c(cc5c4CCCC5)C3=O)c2CO)cc(Nc2ccc(N3CCN(C4COC4)CC3)cn2)c1=O | enzyme activity, inhibitor | 0.1 µM | inhibition | 2%
COc1cc(Nc2ncc(F)c(Nc3ccc4c(n3)NC(=O)C(C)(C)O4)n2)cc(OC)c1OC | binding, competition with immobilised ligand | 10 µM | inhibition | 85%
O=c1[nH]c2ccccc2n1C1CCN(Cc2ccc(-c3[nH]c4cc5ncnc5cc4nc3-c3ccccc3)cc2)CC1 | cell-free assay | 0.5 µM | remaining signal | 110%
